The text below walks through data of ChEMBL document CHEMBL3091418, “Discovery of a novel activator of 5-lipoxygenase from an anacardic acid derived compound collection” (Bioorg Med Chem, 2013).

Calls of active or inactive are those of the source. The calls are words filed in the database; no cut-off is given here. Bounds are passed on as bounds.

Usually Ki stands for the equilibrium dissociation constant of an inhibitor or competing ligand from its target. A high value points to weaker binding. As a reminder, the inhibition is the share of the control response that was lost under treatment.

For data set [1], the target named is T1, Polyunsaturated fatty acid 5-lipoxygenase (Homo sapiens, UniProt P09917).
T1 sequence (P09917 whole entry): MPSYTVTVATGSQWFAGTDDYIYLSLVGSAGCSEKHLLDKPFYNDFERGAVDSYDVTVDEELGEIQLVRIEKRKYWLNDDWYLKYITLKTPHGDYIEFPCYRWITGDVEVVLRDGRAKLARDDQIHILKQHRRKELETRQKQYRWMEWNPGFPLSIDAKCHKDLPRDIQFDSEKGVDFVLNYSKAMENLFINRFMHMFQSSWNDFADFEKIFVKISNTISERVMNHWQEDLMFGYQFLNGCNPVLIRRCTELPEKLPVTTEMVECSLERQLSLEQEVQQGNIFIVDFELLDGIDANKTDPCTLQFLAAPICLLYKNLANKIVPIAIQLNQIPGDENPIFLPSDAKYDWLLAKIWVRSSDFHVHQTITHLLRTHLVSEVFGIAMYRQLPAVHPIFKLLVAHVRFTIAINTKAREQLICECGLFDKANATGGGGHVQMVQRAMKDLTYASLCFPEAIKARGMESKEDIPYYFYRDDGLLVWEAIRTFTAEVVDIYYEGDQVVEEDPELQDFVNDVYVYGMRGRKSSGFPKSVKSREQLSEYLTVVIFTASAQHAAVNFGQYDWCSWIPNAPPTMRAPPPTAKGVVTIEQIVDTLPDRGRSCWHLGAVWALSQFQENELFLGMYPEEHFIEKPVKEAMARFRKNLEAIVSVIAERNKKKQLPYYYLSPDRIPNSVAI
Put plainly: Binding affinity to human 5-LOX using linoleic acid as substrate. Summed up:
(§1)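 Human 5-LOX in 50 mM Tris pH 7.5 with 2 mM EDTA and 2 mM CaCl2, pre-incubated 10 min at room temperature with the modulator at fixed 0–50 μM. Linoleic acid was varied 37.5–300 μM with ATP at 100 μM. Initial rates came from the 234 nm diene absorbance, in triplicate. Dissociation constants for free and substrate-bound enzyme were derived by Lineweaver-Burk slope/intercept re-plots.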

Data set [2] has as its target T2, Polyunsaturated fatty acid 5-lipoxygenase (Homo sapiens) (UniProt P09917).
T2 sequence (whole entry): T1 sequence (P09917 whole entry)
Briefly: Inhibition of human 5-LOX using lionleic acid as substrate assessed as formation of 13-HPOD at 50 uM incubated for 10 mins prior to substrate addition measured after 10 secs by UV absorbance assay. In outline:
(§2)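 Recombinant human 5-LOX (1:4000 dilution) in 50 mM Tris pH 7.5 with 2 mM EDTA, 2 mM CaCl2 and ATP, pre-incubated 10 min at room temperature with 50 μM compound (DMSO stock diluted in buffer). Linoleic acid (100 μM final) then added. Conjugated-diene HPOD formation read at 234 nm over 20 min, starting after 10 s mixing. Activity given relative to DMSO control (100%) and no-enzyme blank (0%). Triplicate.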

The target of data set [3] is T1, Polyunsaturated fatty acid 5-lipoxygenase. Put plainly: Binding affinity to human 5-LOX-linoleic acid complex. In outline:
as §1

Data set [4] addresses T3, Prostaglandin G/H synthase 2 (Homo sapiens) (UniProt P35354).
T3 sequence (whole entry): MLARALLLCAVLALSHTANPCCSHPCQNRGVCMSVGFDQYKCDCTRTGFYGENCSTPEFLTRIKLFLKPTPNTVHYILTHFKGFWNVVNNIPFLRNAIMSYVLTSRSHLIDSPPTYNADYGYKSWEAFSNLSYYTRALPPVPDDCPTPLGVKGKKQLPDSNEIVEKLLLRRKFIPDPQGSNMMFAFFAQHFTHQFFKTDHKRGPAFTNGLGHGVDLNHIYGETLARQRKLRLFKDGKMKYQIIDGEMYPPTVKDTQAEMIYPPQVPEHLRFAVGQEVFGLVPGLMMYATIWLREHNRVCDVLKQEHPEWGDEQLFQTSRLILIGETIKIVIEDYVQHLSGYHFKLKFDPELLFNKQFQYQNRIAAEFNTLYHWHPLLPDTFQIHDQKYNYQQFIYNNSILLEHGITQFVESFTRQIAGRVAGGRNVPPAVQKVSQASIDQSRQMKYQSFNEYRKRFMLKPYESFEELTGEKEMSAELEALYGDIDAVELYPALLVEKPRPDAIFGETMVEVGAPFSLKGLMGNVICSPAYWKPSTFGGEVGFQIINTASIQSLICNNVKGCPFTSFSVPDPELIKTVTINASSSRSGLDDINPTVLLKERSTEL
Briefly: Inhibition of human COX2 using arachidonic acid as substrate assessed as formation of TMPD at 50 uM incubated for 5 mins prior to substrate addition measured after 5 mins by spectrophotometry. In outline: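 Human recombinant COX-2 (1:1000) in 0.1 M Tris pH 8.0 with hematin, pre-incubated 5 min at room temperature with 50 μM compound. TMPD and arachidonic acid then added and incubated 5 min at room temperature. Oxidized TMPD read at 550 nm. Controls: DMSO (100%) and no arachidonic acid. Triplicate, mean ± SD.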

The target in data set [5] is T2, Polyunsaturated fatty acid 5-lipoxygenase (Homo sapiens). Briefly: Modulation of human 5-LOX using linoleic acid as substrate at 50 uM. In outline:
as §2

Data set [6] can be described thus: Critical micelle concentration of the compound in 50 mM Tris buffer containing 2 mM EDTA, 2 mM CaCl2 at pH 7.5 at 19 degC. It is filed as ADME. Summed up: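 Surface tension measured across a range of compound concentrations in the 5-LOX assay buffer at room temperature (19 °C) and plotted against log concentration. The CMC was read from this plot.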
Data set [7] concerns the target T2, Polyunsaturated fatty acid 5-lipoxygenase (Homo sapiens). Briefly: Modulation of human 5-LOX using arachidonic acid as substrate at 50 uM. In outline:
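Human 5-LOX in Tris pH 7.5 buffer with EDTA and CaCl2, pre-incubated 10 min with 50 μM compound. Substrate was arachidonic acid, 100 μM final. Residual activity measured by UV absorbance of conjugated diene product, relative to an uninhibited control.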

Data set [8] is described as follows: Critical micelle concentration of the compound in 50 mM Tris buffer with 2 mM EDTA and 2 mM CaCl2 at pH 7.5 at 19 degC.
For data set [9], the target named is T2, Polyunsaturated fatty acid 5-lipoxygenase (Homo sapiens). Put plainly: Binding affinity to human 5-LOX-linoleic acid complex at <10 uM by Lineweaver-Burk plot analysis relative to human 5-LOX.
Data set [10] has the same target. Put plainly: Non-competitive activation of human 5-LOX using linoleic acid as substrate assessed as increase in Vmax (app) at 12.5 to 25 uM by Lineweaver-Burk plot analysis in presence of ATP. In outline: (§3)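 Human 5-LOX, UV assay at 234 nm as in screening. Initial velocities measured with ATP varied over 12.5–200 μM, linoleic acid fixed at 100 μM, and activator at 0, 12.5 or 25 μM. Vmax(app) and Km(app) obtained from Michaelis-Menten and Lineweaver-Burk plots. Triplicate.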

Data set [11] has the same target. Put plainly: Activation of human 5-LOX using lionleic acid as substrate assessed as formation of 13-HPOD at 50 uM incubated for 10 mins prior to substrate addition measured after 10 secs by UV absorbance assay. In outline:
as §2

The target is the same in data set [12]. Briefly: Activation of human 5-LOX using lionleic acid as substrate assessed as formation of 13-HPOD incubated for 10 mins prior to substrate addition measured after 10 secs by UV absorbance assay. Summed up: as §2
For data set [13] the target is unchanged. Briefly: Non-competitive activation of human 5-LOX using linoleic acid as substrate assessed as increase in Vmax (app) at 12.5 to 25 uM by Michaelis-Menten equation analysis in presence of ATP. In outline:
as §3

For data set [14] the target is unchanged. Briefly: Non-essential mixed type activation of human 5-LOX assessed as increase in Vmax (app) at 12.5 to 25 uM by Michaelis-Menten/ Lineweaver-Burk plot analysis in presence of linoleic acid. In outline: (§4)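 Human 5-LOX, conjugated diene read at 234 nm (ε = 25000 M−1cm−1). ATP fixed at 100 μM, linoleic acid varied over 37.5–300 μM, activator at 0, 12.5 or 25 μM. Km(app) and Vmax(app) taken from Michaelis-Menten and Lineweaver-Burk plots. Triplicate, mean ± SD.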

Data set [15] has the same target. Briefly: Non-essential mixed type activation of human 5-LOX assessed as decrease in Km (app) at 12.5 to 25 uM by Michaelis-Menten/ Lineweaver-Burk plot analysis in presence of lonoleic acid. Summed up:
as §4

Data set [16] shares this target. Briefly: Binding affinity to human 5-LOX-linoleic acid complex by Lineweaver-Burk plot analysis.
Data set [17] shares this target. Briefly: Binding affinity to human 5-LOX using linoleic acid as substrate by Lineweaver-Burk plot analysis.

On to `CC(C)CCCC(C)CCOc1ccc(COc2cccc(O)c2C(=O)[O-])cc1.[K+]` (configuration not stated), for which the figures for the inhibitory constant (Ki) in data set [1] and in data set [3] were 70.3 µM and 140 µM, respectively. For the same compound, the inhibition in data set [2] is 50%; in [4] it was < 50%. The result in data set [5] was Active. For the same compound, the CMC in [6] is 395 µM. Besides, the outcome in data set [7] was inactive.
`CCCCCCCOc1cccc(COc2cccc(O)c2C(=O)O)c1`: in [4], the inhibition is < 50%.
For the compound `CCCCCCCCCCCCCCCc1cccc(O)c1C(=O)O`, the inhibition entry in data set [2] is “Active”. The inhibition in data set [4] was < 50%.
For `CCCCCCCc1ccc(CCc2cccc(O)c2C(=O)O)cc1`, the inhibition in data set [4] was < 50%.
Turning to `CCCCCCCCCCCCCCCc1cc(O)cc(O)c1C(=O)O`, in [2], the inhibition result is “Active”. In [4], the inhibition was < 50%.
In the case of `CCCCCCCCCOc1cccc(O)c1C(=O)O`, in data set [4], the inhibition is < 50%.
Regarding `CCCCCCCCCCCCCCOc1cccc(O)c1C(=O)O`, in data set [4], the inhibition is < 50%.
Take `CCCCCCCOc1ccc(COc2cccc(O)c2C(=O)O)cc1`: in data set [2], the inhibition result was “inactive”. Further, in data set [4], the inhibition is < 50%.
On to `CCCCCCCCCOc1cccc(COc2cccc(O)c2C(=O)O)c1`, for which the inhibition in data set [4] is < 50%.
For `CCCCCc1cccc(O)c1C(=O)O`, in [2], the inhibition result is “Active”. Moreover, in data set [4], the inhibition was < 50%.
For `Oc1ccccc1-c1nc2ccccc2o1` the same measures were “inactive” and 50%.
For `CCCCCCCCCCc1cccc(O)c1C(=O)O` the same measures were “Active” and < 50%.
Turning to `CCCCCCCCCCc1ccc(CCc2cc(O)cc(O)c2C(=O)O)cc1`, the inhibition in data set [4] is < 50%.
Consider `CCCCC/C=C\C/C=C\CCCCCCCC(=O)O` [LINOLEIC ACID], for which, in [8], the CMC came out at 185 µM.
In [9], `CCCCCOc1ccc(COc2cccc(O)c2C(=O)[O-])cc1.[K+]` showed a fold change (FC) of 50. Besides, the result in data set [10], in data set [11], in [5], in data set [13], in data set [14] and in data set [15] was Active. The inhibition in [4] was < 50%. Further, the CMC in data set [6] is 628 µM. In addition, the Activity result in data set [12] was “Dose-dependent effect”. The outcome in data set [7] was inactive. The Ka was 380 nM in [16] and 8.65 µM in [17].
With `CCCCCCCCCOc1ccc(COc2cccc(O)c2C(=O)O)cc1`, in [2], the inhibition result was “inactive”. The inhibition in data set [4] is < 50%.
As for `CCCCCCCc1ccc(CCc2cc(O)cc(O)c2C(=O)O)cc1`, in data set [4], the inhibition was < 50%.
